Tests used:
[1] = tested on: hSUR2B mutations (A478V, R1154Q, indel1055); experiment: DiBAC4; assay type: cell-based, human; settings: for reversal of mutation-caused hyperpolarization by inhibitor: basal activity without KCO, hSUR2B A478V, R1154Q, indel1055
Outline: (§1)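 Stable landing-pad HEK293 lines expressing hKir6.1/hSUR2B mutants were induced with doxycycline (4 μg/ml) and grown 1 day on poly-L-lysine. Cells were washed in low-K buffer (1 mM KCl, HEPES, pH 7.4), then incubated ≥30 min with 3 μM DiBAC4(3) plus blocker (glibenclamide, repaglinide or PNU37883A), without opener. Cells were segmented by red fluorescence, background-subtracted and mean-intensity averaged over duplicate images.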

cardiac function = settings: ref Humphrey et al., 1996; cited from earlier work
hKir6.1[A46V] = hKir6.1[A46V] (Homo sapiens, UniProt O60706+Q15842, A46V); experiment: DiBAC4; assay type: cell-based; settings: basal activity without KCO
hKir6.1[A46V], sequence (Q15842 whole entry A46V): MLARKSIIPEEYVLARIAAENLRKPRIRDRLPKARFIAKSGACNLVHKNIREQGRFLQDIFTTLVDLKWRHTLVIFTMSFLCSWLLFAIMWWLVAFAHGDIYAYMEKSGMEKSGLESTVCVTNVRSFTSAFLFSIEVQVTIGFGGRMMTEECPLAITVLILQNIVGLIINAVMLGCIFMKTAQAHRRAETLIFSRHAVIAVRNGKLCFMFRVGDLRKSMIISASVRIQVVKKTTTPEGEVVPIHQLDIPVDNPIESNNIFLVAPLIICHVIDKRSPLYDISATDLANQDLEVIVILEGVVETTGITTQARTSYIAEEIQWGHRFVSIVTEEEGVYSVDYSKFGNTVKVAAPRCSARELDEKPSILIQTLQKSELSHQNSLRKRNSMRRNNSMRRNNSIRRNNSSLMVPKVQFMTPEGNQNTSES
hKir6.1[A46V], sequence (O60706 1-1549 isoform O60706-2, stated change not applied): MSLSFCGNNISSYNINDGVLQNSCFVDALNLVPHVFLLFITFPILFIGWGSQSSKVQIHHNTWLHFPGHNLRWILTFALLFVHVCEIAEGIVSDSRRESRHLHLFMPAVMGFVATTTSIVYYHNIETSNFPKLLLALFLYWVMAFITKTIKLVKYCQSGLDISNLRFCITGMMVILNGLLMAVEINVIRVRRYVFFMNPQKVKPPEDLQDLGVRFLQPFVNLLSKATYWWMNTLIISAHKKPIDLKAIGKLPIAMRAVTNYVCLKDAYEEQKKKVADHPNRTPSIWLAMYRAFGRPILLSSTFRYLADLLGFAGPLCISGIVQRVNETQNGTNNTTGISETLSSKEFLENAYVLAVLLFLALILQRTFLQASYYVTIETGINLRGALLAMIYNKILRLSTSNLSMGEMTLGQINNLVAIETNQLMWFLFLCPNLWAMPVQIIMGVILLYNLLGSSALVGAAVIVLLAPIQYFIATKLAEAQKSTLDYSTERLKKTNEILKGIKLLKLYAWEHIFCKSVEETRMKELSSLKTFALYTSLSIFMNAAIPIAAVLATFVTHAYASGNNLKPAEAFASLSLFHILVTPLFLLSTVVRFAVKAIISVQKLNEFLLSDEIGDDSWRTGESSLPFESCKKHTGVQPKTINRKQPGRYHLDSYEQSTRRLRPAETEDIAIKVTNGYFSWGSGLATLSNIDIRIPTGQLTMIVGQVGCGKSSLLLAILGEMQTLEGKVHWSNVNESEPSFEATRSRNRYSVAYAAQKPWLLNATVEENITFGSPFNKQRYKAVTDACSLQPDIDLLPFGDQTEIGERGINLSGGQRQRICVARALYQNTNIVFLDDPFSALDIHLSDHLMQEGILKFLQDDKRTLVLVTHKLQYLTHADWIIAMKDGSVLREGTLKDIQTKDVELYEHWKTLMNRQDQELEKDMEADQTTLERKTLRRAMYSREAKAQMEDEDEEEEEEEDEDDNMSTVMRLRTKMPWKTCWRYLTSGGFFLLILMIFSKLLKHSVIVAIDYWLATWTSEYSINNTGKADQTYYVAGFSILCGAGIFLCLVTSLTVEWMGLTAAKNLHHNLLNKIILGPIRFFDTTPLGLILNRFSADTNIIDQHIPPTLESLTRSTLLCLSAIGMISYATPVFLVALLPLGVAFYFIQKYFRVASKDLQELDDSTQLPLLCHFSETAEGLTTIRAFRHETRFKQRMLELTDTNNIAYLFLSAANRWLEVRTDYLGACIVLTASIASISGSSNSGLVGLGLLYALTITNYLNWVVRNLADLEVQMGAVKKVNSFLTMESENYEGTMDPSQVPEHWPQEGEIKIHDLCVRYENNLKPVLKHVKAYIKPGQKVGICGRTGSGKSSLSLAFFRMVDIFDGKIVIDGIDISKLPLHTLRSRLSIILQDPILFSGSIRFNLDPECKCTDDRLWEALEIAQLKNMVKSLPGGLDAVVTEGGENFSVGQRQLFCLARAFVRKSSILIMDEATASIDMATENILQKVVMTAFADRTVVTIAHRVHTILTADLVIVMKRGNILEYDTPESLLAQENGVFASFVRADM
Outline: as §1

Kir6.1[D338E] = Kir6.1[D338E] (Homo sapiens, UniProt O60706+Q15842, D338E); experiment: DiBAC4; assay type: cell-based; settings: basal activity without KCO; printed hKir6.1[G338E]
Kir6.1[D338E], sequence (Q15842 whole entry D338E): as the sequence (Q15842 whole entry A46V) above, with V46A, D338E counted along it
Kir6.1[D338E], sequence (O60706 1-1549 isoform O60706-2, stated change not applied): as the sequence (O60706 1-1549 isoform O60706-2, stated change not applied) above

[2] = tested on: hKir6.1 mutations, particularly V65M, C176S and E189K; experiment: DiBAC4; assay type: cell-based, human; settings: for sensitivity of mutation-caused hyperpolarization to reversal by inhibitor: basal activity without KCO, hKir6.1 mutations, particularly V65M, C176S, E189K
Outline: as §1

hKir6.1[V65M]/hSUR2B = hKir6.1[V65M]/hSUR2B (Homo sapiens, UniProt O60706+Q15842, V65M); experiment: Thallium flux assay, Kir6.1[V65M] stable cells; assay type: cell-based; settings: for activation of Tl influx by KCO: KCOs at presumably maximal concentrations, compared with WT
hKir6.1[V65M]/hSUR2B, sequence (Q15842 whole entry V65M): as the sequence (Q15842 whole entry A46V) above, with V46A, V65M counted along it
hKir6.1[V65M]/hSUR2B, sequence (O60706 1-1549 isoform O60706-2, stated change not applied): as the sequence (O60706 1-1549 isoform O60706-2, stated change not applied) above

hKir6.1/hSUR2B[R1154Q] = hKir6.1/hSUR2B[R1154Q] (Homo sapiens, UniProt O60706+Q15842, R1154Q); experiment: Thallium flux assay, SUR2B[R1154Q] stable cells; assay type: cell-based; settings: KCOs at presumably maximal concentrations
hKir6.1/hSUR2B[R1154Q], sequence (Q15842 whole entry): as the sequence (Q15842 whole entry A46V) above, with V46A counted along it
hKir6.1/hSUR2B[R1154Q], sequence (O60706 1-1549 isoform O60706-2 R1154Q): as the sequence (O60706 1-1549 isoform O60706-2, stated change not applied) above, with R1154Q counted along it
Outline: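 Doxycycline-induced stable HEK293 cells on poly-L-lysine were loaded 1 h with Fluozin-2 in HBSS. […] Ex 485/em 528 nm was read every 2 s for 2 min, with Tl+ added at 20 s. Blank-subtracted, pre-Tl-normalized traces were fit single-exponentially, giving initial rate at t=0; n = 3–4.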

WT hKir6.1/hSUR2B [3] = target: T1, WT hKir6.1/hSUR2B (Homo sapiens, UniProt O60706+Q15842); assay type: cell-based; settings: for activation of Tl influx by KCO: KCOs at presumably maximal concentrations
T1 sequence (Q15842 whole entry): as the sequence (Q15842 whole entry A46V) above, with V46A counted along it
T1 sequence (O60706 1-1549 isoform O60706-2): as the sequence (O60706 1-1549 isoform O60706-2, stated change not applied) above

WT hKir6.1/hSUR2B [4] = target: T1, WT hKir6.1/hSUR2B; experiment: DiBAC4; assay type: cell-based; settings: WT cells
Outline: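 WT hKir6.1/hSUR2B and untransfected landing-pad HEK293 cells were loaded ≥30 min with 3 μM DiBAC4(3) in 1 mM K+ buffer. […] Background-subtracted mean cell fluorescence was normalized to untreated cells, n = 4–6. K conductance was estimated with a simplified Goldman-Hodgkin-Katz equation.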

hKir6.1[C176S]/hSUR2B = hKir6.1[C176S]/hSUR2B (Homo sapiens, UniProt O60706+Q15842, C176S); experiment: Thallium flux assay, Kir6.1[C176S] stable cells; assay type: cell-based
hKir6.1[C176S]/hSUR2B, sequence (Q15842 whole entry C176S): as the sequence (Q15842 whole entry A46V) above, with V46A, C176S counted along it
hKir6.1[C176S]/hSUR2B, sequence (O60706 1-1549 isoform O60706-2, stated change not applied): as the sequence (O60706 1-1549 isoform O60706-2, stated change not applied) above

[5] = tested on: hKir6.1/hSUR2B with hSUR2B mutations (A478V, indel1055, R1154Q, R1154W); experiment: Thallium flux assay, all cell lines with hSUR2B mutations; assay type: cell-based, human; settings: all hSUR2B mutant cell lines
Outline: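 Doxycycline-induced stable hKir6.1/hSUR2B-mutant HEK293 cells on poly-L-lysine were loaded 1 h with Fluozin-2 in HBSS. […] Ex 485/em 528 nm was read every 2 s for 2 min, with Tl+ added at 20 s. Blank-subtracted traces normalized to pre-Tl fluorescence were fit with a single exponential; initial rate was the derivative at t=0.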

hKir6.1[D338E]/hSUR2B = hKir6.1[D338E]/hSUR2B (Homo sapiens, UniProt O60706+Q15842, D338E); experiment: Thallium flux assay, Kir6.1[D338E] stable cells; assay type: cell-based
hKir6.1[D338E]/hSUR2B, sequence (Q15842 whole entry D338E): as the sequence (Q15842 whole entry A46V) above, with V46A, D338E counted along it
hKir6.1[D338E]/hSUR2B, sequence (O60706 1-1549 isoform O60706-2, stated change not applied): as the sequence (O60706 1-1549 isoform O60706-2, stated change not applied) above

hKir6.1[E189K]/hSUR2B = hKir6.1[E189K]/hSUR2B (Homo sapiens, UniProt O60706+Q15842, E189K); experiment: Thallium flux assay, Kir6.1[E189K] stable cells; assay type: cell-based
hKir6.1[E189K]/hSUR2B, sequence (Q15842 whole entry E189K): as the sequence (Q15842 whole entry A46V) above, with V46A, E189K counted along it
hKir6.1[E189K]/hSUR2B, sequence (O60706 1-1549 isoform O60706-2, stated change not applied): as the sequence (O60706 1-1549 isoform O60706-2, stated change not applied) above

gastric motility = settings: ref York et al., 2020; cited from earlier work
SUR2[A478V] mice = settings: ref McClenaghan et al., 2020b; cited from earlier work
hSUR2B[R1154W] = hSUR2B[R1154W] (Homo sapiens, UniProt O60706+Q15842, R1154W); experiment: DiBAC4; assay type: cell-based; settings: basal activity without KCO
hSUR2B[R1154W], sequence (Q15842 whole entry): as the sequence (Q15842 whole entry A46V) above, with V46A counted along it
hSUR2B[R1154W], sequence (O60706 1-1549 isoform O60706-2 R1154W): as the sequence (O60706 1-1549 isoform O60706-2, stated change not applied) above, with R1154W counted along it
Outline: as §1

hKir6.1[A46V]/hSUR2B = hKir6.1[A46V]/hSUR2B (Homo sapiens, UniProt O60706+Q15842, A46V); experiment: Thallium flux assay, Kir6.1[A46V] stable cells; assay type: cell-based
hKir6.1[A46V]/hSUR2B, sequence (Q15842 whole entry A46V): as the sequence (Q15842 whole entry A46V) above
hKir6.1[A46V]/hSUR2B, sequence (O60706 1-1549 isoform O60706-2, stated change not applied): as the sequence (O60706 1-1549 isoform O60706-2, stated change not applied) above

[6] = target: Kir6.1/SUR2B[R1154Q] mutant channels (Homo sapiens, UniProt O60706+Q15842, R1154Q); experiment: Whole-cell patch-clamp, stably transfected R1154Q mutant channels; assay type: cell-based
Kir6.1/SUR2B[R1154Q] mutant channels, sequence (Q15842 whole entry): as the sequence (Q15842 whole entry A46V) above, with V46A counted along it
Kir6.1/SUR2B[R1154Q] mutant channels, sequence (O60706 1-1549 isoform O60706-2 R1154Q): as the sequence (O60706 1-1549 isoform O60706-2, stated change not applied) above, with R1154Q counted along it

WT Kir6.1/SUR2B channels = WT Kir6.1/SUR2B channels (Homo sapiens, UniProt O60706+Q15842); experiment: Whole-cell patch-clamp, stably transfected WT channels; assay type: cell-based; settings: Vm -60 mV
WT Kir6.1/SUR2B channels, sequence (Q15842 whole entry): as the sequence (Q15842 whole entry A46V) above, with V46A counted along it
WT Kir6.1/SUR2B channels, sequence (O60706 1-1549 isoform O60706-2): as the sequence (O60706 1-1549 isoform O60706-2, stated change not applied) above

[7] = most SUR2B CS mutations, basal activity

Compound: C1CCC(N=C(NC23CC4CC(CC(C4)C2)C3)N2CCOCC2)CC1.Cl [PNU37883A]
- reversal of mutation-caused hyperpolarization by inhibitor [1]: readily reversed
- effects on cardiac function (cardiac function): Fatal effects
- reversal of mutation-caused hyperpolarization by inhibitor (hKir6.1[A46V]): readily reversed
- sensitivity of mutation-caused hyperpolarization to reversal by inhibitor (Kir6.1[D338E]): uniquely insensitive
- inhibition of basal Kir6.1 mutation activities, comparison ([2]; at saturating doses): more effective than glibenclamide or repaglinide
- sensitivity of mutation-caused hyperpolarization to reversal by inhibitor [2]: very poorly sensitive

Compound: CC1(C)Oc2ccc(C#N)cc2C(N2CCCC2=O)C1O (centres unmarked) [cromakalim]
- activation of Tl influx by KCO (hKir6.1[V65M]/hSUR2B; hKir6.1[V65M]): enhanced activation
- activation of Tl influx by KCO (hKir6.1/hSUR2B[R1154Q]): not activated
- activation of Tl influx by KCO (WT hKir6.1/hSUR2B [3]; WT): activated

Compound: CC1=NS(=O)(=O)c2cc(Cl)ccc2N1 [diazoxide]
- concentrations generating clear KATP-dependent hyperpolarization signals (WT hKir6.1/hSUR2B [4]; 1 mM [K+]o): above 1 μM
- effect on membrane potential (DiBAC4(3) fluorescence) (WT hKir6.1/hSUR2B [4]; 1 mM [K+]o): dose-dependently hyperpolarized
- activation of Tl influx by KCO (hKir6.1[V65M]/hSUR2B; hKir6.1[V65M]): measurable activation
- activation of Tl influx by KCO (hKir6.1/hSUR2B[R1154Q]): not activated
- activation of Tl influx by KCO (WT hKir6.1/hSUR2B [3]; WT): no effect

Compound: C=C[C@@]1(C)CC(=O)[C@]2(O)[C@@]3(C)[C@@H](O)CCC(C)(C)[C@@H]3[C@H](O)[C@H](OC(C)=O)[C@@]2(C)O1 [forskolin]
- Tl-influx rate with forskolin (hKir6.1[C176S]/hSUR2B; hKir6.1[C176S], 10 μM forskolin): increased
- effect of forskolin on membrane potential (DiBAC4(3)) (WT hKir6.1/hSUR2B [4]; 10 μM forskolin): significant hyperpolarization
- Tl-influx rate with forskolin (hKir6.1[V65M]/hSUR2B; hKir6.1[V65M], 10 μM forskolin): increased
- response of Tl-influx rate to forskolin ([5]; 10 μM forskolin): essentially insensitive
- Tl-influx rate with forskolin (hKir6.1[D338E]/hSUR2B; hKir6.1[D338E], 10 μM forskolin): increased
- Tl influx signal with forskolin (WT hKir6.1/hSUR2B [3]; WT, 10 μM forskolin): failed to generate measurable
- Tl-influx rate with forskolin (hKir6.1[E189K]/hSUR2B; hKir6.1[E189K], 10 μM forskolin): increased

Compound: COc1ccc(Cl)cc1C(=O)NCCc1ccc(S(=O)(=O)NC(=O)NC2CCCCC2)cc1 [glibenclamide]
- reversal of mutation-caused hyperpolarization by inhibitor [1]: readily reversed
- glibenclamide concentration that effectively blocked basal activity [1, 7]: 100 to 300 nM
- glibenclamide concentration that markedly inhibited ([1]; most SUR2 CS mutations): < 100 nM
- reversal of mutation-caused hyperpolarization by inhibitor (hKir6.1[A46V]): readily reversed
- effect on gastric motility (gastric motility): restored gastric motility
- effect on CS-associated cardiovascular abnormalities (SUR2[A478V] mice): reversed CS-associated cardiovascular abnormalities
- sensitivity of mutation-caused hyperpolarization to reversal by inhibitor (hSUR2B[R1154W]): uniquely insensitive
- Hill coefficient, glibenclamide inhibition (hKir6.1[C176S]/hSUR2B; Kir6.1[C176S], 100 μM pinacidil, fit with eq. 4): 1.1 ± 0.5
- Hill coefficient, glibenclamide inhibition (hKir6.1[V65M]/hSUR2B; Kir6.1[V65M], 100 μM pinacidil, fit with eq. 4): 1.8 ± 0.8
- sensitivity of mutation-caused hyperpolarization to reversal by inhibitor [2]: very poorly sensitive
- Hill coefficient, glibenclamide inhibition (hKir6.1[A46V]/hSUR2B; 100 μM pinacidil, fit with eq. 4): 1.9 ± 0.3
- glibenclamide sensitivity (IPin+Glib/IPin) compared with WT ([6]; pinacidil-activated current): markedly reduced
- Hill coefficient, glibenclamide inhibition (hKir6.1[D338E]/hSUR2B; Kir6.1[D338E], 100 μM pinacidil, fit with eq. 4): 1.5 ± 0.4
- Hill coefficient, glibenclamide inhibition (WT hKir6.1/hSUR2B [3]; WT, 100 μM pinacidil, fit with eq. 4): 2.9 ± 6.0
- Hill coefficient, glibenclamide inhibition (hKir6.1[E189K]/hSUR2B; Kir6.1[E189K], 100 μM pinacidil, fit with eq. 4): 1.0 ± 0.2

Compound: O=C(NCCO[N+](=O)[O-])c1cccnc1 [nicorandil]
- activation of Tl influx by KCO (hKir6.1[V65M]/hSUR2B; hKir6.1[V65M]): measurable activation
- activation of Tl influx by KCO (hKir6.1/hSUR2B[R1154Q]): not activated
- activation of Tl influx by KCO (WT hKir6.1/hSUR2B [3]; WT): only activated by pinacidil and cromakalim

Compound: CC(N/C(=N\C#N)Nc1ccncc1)C(C)(C)C (centres unmarked) [pinacidil]
- maximum channel activity with pinacidil compared with WT (hKir6.1[C176S]/hSUR2B; Kir6.1[C176S], Tl influx dose-response): much higher
- Hill coefficient, pinacidil activation (hKir6.1[C176S]/hSUR2B; Kir6.1[C176S], fit with eq. 3): 1.2 ± 0.1
- DiBAC4(3) signal changes at 10 μM pinacidil (WT hKir6.1/hSUR2B [4]; 10 μM pinacidil): almost saturated
- effect on membrane potential (DiBAC4(3) fluorescence) (WT hKir6.1/hSUR2B [4]; 1 mM [K+]o): dose-dependently hyperpolarized
- potency of hyperpolarization, comparison (WT hKir6.1/hSUR2B [4]; 1 mM [K+]o): more potent than diazoxide
- share of the DiBAC4(3) signal change that occurs at <3 μM pinacidil (WT hKir6.1/hSUR2B [4]; <3 μM pinacidil, activation of <20% of maximal WT conductance): ~80%
- channel activity at very high concentration of pinacidil (hKir6.1[V65M]/hSUR2B; Kir6.1[V65M], 300 μM pinacidil): slightly decreased
- Hill coefficient, pinacidil activation (hKir6.1[V65M]/hSUR2B; Kir6.1[V65M], fit with eq. 3): 1.2 ± 0.0
- activation of Tl influx by KCO (hKir6.1[V65M]/hSUR2B; hKir6.1[V65M]): enhanced activation
- response of Tl-influx rate to pinacidil activation ([5]; pinacidil 100 μM): essentially insensitive
- activation of Tl influx by KCO (hKir6.1/hSUR2B[R1154Q]): not activated
- increase of whole-cell current by pinacidil (IPin/IBasal) (WT Kir6.1/SUR2B channels): ~150 fold
- Hill coefficient, pinacidil activation (hKir6.1[A46V]/hSUR2B; fit with eq. 3): 1.9 ± 0.2
- increase of whole-cell current by pinacidil (IPin/IBasal) ([6]; Vm -60 mV): ~10 fold
- Hill coefficient, pinacidil activation (hKir6.1[D338E]/hSUR2B; Kir6.1[D338E], fit with eq. 3): 1.7 ± 0.1
- pinacidil concentration at which Tl influx activation reached maximum (WT hKir6.1/hSUR2B [3]; WT channels): 100 µM
- activation of Tl influx by KCO (WT hKir6.1/hSUR2B [3]; WT): activated
- Hill coefficient, pinacidil activation (WT hKir6.1/hSUR2B [3]; WT, fit with eq. 3): 2.6 ± 1.0
- Hill coefficient, pinacidil activation (hKir6.1[E189K]/hSUR2B; Kir6.1[E189K], fit with eq. 3): 1.3 ± 0.4

Compound: CCOc1cc(CC(=O)N[C@@H](CC(C)C)c2ccccc2N2CCCCC2)ccc1C(=O)O [repaglinide]
- reversal of mutation-caused hyperpolarization by inhibitor [1]: readily reversed
- block of basal activity compared with glibenclamide [1, 7]: more effectively
- reversal of mutation-caused hyperpolarization by inhibitor (hKir6.1[A46V]): readily reversed
- sensitivity of mutation-caused hyperpolarization to reversal by inhibitor [2]: very poorly sensitive

Source: publication PMC10449099 (The Journal of Pharmacology and Experimental Therapeutics, 2023)
